Experimental data as given in ChEMBL document CHEMBL1681709, “Structure-activity relationship studies on 1-(5-carboxyindol-1-yl)-propan-2-one inhibitors of human cytosolic phospholipase A2α: variation of the activated ketone moiety” (Bioorg Med Chem Lett, 2011).
Activity calls are given as the source filed them. The calls are words filed in the database; no cut-off is given here.

What was measured:
Homo sapiens = organism: Homo sapiens; experiment: Inhibition of human platelet cytosolic phospholipase A2alpha at 10 uM
In short: (§1)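 cPLA2α isolated from human platelets. Reactions were stopped after 60 min with acetonitrile/methanol/0.1 M aqueous EDTA-Na2 containing 4-undecyloxybenzoic acid as internal standard and NDGA as oxygen scavenger. Released arachidonic acid was cleaned up by solid-phase extraction and quantified by RP-HPLC with UV detection at 200 nm. Results are IC50 or % inhibition at 10 μM, as means of at least two independent determinations.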

[1] = Inhibition of human platelet cytosolic phospholipase A2alpha; in short: as §1

CCCCCCCCc1ccc(OCC(Cn2ccc3cc(C(=O)O)ccc32)NC(=O)c2ccccc2)cc1 (racemic)
inhibition (Homo sapiens): inactive

CCCCCCCCc1ccc(OCC(Cn2ccc3cc(C(=O)O)ccc32)N=[N+]=[N-])cc1 (racemic)
IC50 [1]: 4.3 µM

CCCCCCCCc1ccc(OCC(Cn2ccc3cc(C(=O)O)ccc32)NC(=O)Oc2ccc(F)cc2)cc1 (racemic)
IC50 [1]: 1.7 µM

CCCCCCCCc1ccc(OCC(Cn2ccc3cc(C(=O)O)ccc32)NC(=O)Oc2ccc(Cl)cc2)cc1 (racemic)
inhibition (Homo sapiens): 28% | IC50 [1]: > 10 µM

CCCCCCCCc1ccc(OCC(Cn2ccc3cc(C(=O)O)ccc32)NC(=O)Oc2ccc(OC)cc2)cc1 (racemic)
inhibition (Homo sapiens): 23% | IC50 [1]: > 10 µM

CCCCCCCCc1ccc(OCC(N)Cn2ccc3cc(C(=O)O)ccc32)cc1 (racemic)
inhibition (Homo sapiens): 37% | IC50 [1]: > 10 µM

CCCCCCCCc1ccc(OCC(Cn2ccc3cc(C(=O)O)ccc32)OS(C)(=O)=O)cc1 (racemic)
inhibition (Homo sapiens): 16% | IC50 [1]: > 10 µM

CCCCCCCCc1ccc(OCC(Cn2ccc3cc(C(=O)O)ccc32)=NOC)cc1 (mixture of isomers)
inhibition (Homo sapiens): 22% | IC50 [1]: > 10 µM

CCCCCCCCc1ccc(OCC(Cn2ccc3cc(C(=O)O)ccc32)NC(=O)Oc2ccccc2OC)cc1 (racemic)
inhibition (Homo sapiens): inactive

CCCCCCCCc1ccc(OCC(Cn2ccc3cc(C(=O)O)ccc32)NC(=O)Oc2cccc(F)c2)cc1 (racemic)
IC50 [1]: 5.1 µM

CCCCCCCCc1ccc(OCC(Cn2ccc3cc(C(=O)O)ccc32)NC(=O)Oc2ccccc2)cc1 (racemic)
IC50 [1]: 4.6 µM

CCCCC/C=C\C/C=C\C/C=C\C/C=C\CCCC(=O)C(F)(F)F [ARACHIDONYL TRIFLUOROMETHYLKETONE]
IC50 [1]: 2.3 µM

CCCCCCCCc1ccc(OCC(Cn2ccc3cc(C(=O)O)ccc32)OC(C)=O)cc1 (racemic)
inhibition (Homo sapiens): inactive

CCCCCCCCc1ccc(OCC(Cn2ccc3cc(C(=O)O)ccc32)OC(=O)c2ccccc2)cc1 (racemic)
inhibition (Homo sapiens): 18% | IC50 [1]: > 10 µM

CCCCCCCCc1ccc(OCC(Cn2ccc3cc(C(=O)O)ccc32)NC(=O)Oc2ccccc2Cl)cc1 (racemic)
inhibition (Homo sapiens): inactive

CCCCCCCCc1ccc(OC/C(Cn2ccc3cc(C(=O)O)ccc32)=N\O)cc1
inhibition (Homo sapiens): 32% | IC50 [1]: > 10 µM

CCCCCCCCc1ccc(OC/C(Cn2ccc3cc(C(=O)O)ccc32)=N/O)cc1
inhibition (Homo sapiens): 42% | IC50 [1]: > 10 µM

CCCCCCCCc1ccc(OCC(Cn2ccc3cc(C(=O)O)ccc32)OC(=O)Nc2ccccc2)cc1 (racemic)
inhibition (Homo sapiens): inactive

CCCCCCCCc1ccc(OCC(Cn2ccc3cc(C(=O)O)ccc32)NC(=O)OC)cc1 (racemic)
inhibition (Homo sapiens): 21% | IC50 [1]: > 10 µM

CCCCCCCCc1ccc(OCC(Cn2ccc3cc(C(=O)O)ccc32)NC(C)=O)cc1 (racemic)
inhibition (Homo sapiens): inactive

CCCCCCCCc1ccc(OCC(Cn2ccc3cc(C(=O)O)ccc32)NC(=O)Oc2ccccc2F)cc1 (racemic)
inhibition (Homo sapiens): inactive

CCCCCCCCc1ccc(OCC(Cn2ccc3cc(C(=O)O)ccc32)NC(=O)Nc2ccccc2)cc1 (racemic)
inhibition (Homo sapiens): inactive
